Tests used:
Rattus norvegicus [1] = assay: Percent change in total cholesterol concentration in serum from hypercholesterolemic rats at dose 50 mg/kg (po); assay type: functional
Rattus norvegicus [2] = assay: Percent increase in liver weight in rats when administered perorally; assay type: functional
Rattus norvegicus [3] = assay: Percent change in high density lipoproteins cholesterol concentration in serum from hypercholesterolemic rats at dose 50 mg/kg (po); assay type: functional
How it was run: (§1)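 Rats were fed 1.5% cholesterol/0.5% cholic acid diet for 7 days, with compounds given by gavage over the last 4 days as a 0.5% Methocel suspension (0.5 mL/100 g). Rats were fasted overnight, killed on day 8 and bled under light CO₂ anesthesia. HDL was isolated by heparin-MnCl₂ precipitation (8000 rpm, 15 min, 4 °C). Total and HDL cholesterol were measured enzymatically-colorimetrically; % change vs control.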

Rattus norvegicus [4] = assay: Percent change in total cholesterol concentration in serum from hypercholesterolemic rats at dose 45 mg/kg (po); assay type: functional
Rattus norvegicus [5] = assay: Percent change in high density lipoproteins cholesterol concentration in serum from hypercholesterolemic rats at dose 45 mg/kg (po); assay type: functional; how it was run: as §1
Rattus norvegicus [6] = species: Rattus norvegicus; assay: Compound was tested in vitro for inhibition of Cholesterol biosynthesis in rat liver slices, % inhibition of [14C]acetate incorporation in neutral lipids at 2 e10-4 concentration; assay type: functional
How it was run: (§2)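 Liver slices (250 mg) from fed male rats were incubated in Krebs-Ringer bicarbonate, pH 7.4, with 4 mM [2-¹⁴C]acetate under 95% O₂-5% CO₂. Compounds were tested at a final 2 × 10⁻⁴ M, or 5 × 10⁻⁵ M for one compound. ¹⁴C incorporation into cholesterol and into petroleum-ether-soluble nonsaponifiable neutral lipids gave % inhibition; mean of four determinations.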

Rattus norvegicus [7] = species: Rattus norvegicus; assay: Compound was tested in vitro for inhibition of Cholesterol biosynthesis in rat liver slices, % inhibition of [14C]-acetate incorporation in cholesterol at 2 e10-4 concentration; assay type: functional; how it was run: as §2
Rattus norvegicus [8] = assay: Percent change in high density lipoproteins cholesterol concentration in serum from hypercholesterolemic rats at dose 35 mg/kg (po); assay type: functional; how it was run: as §1
Rattus norvegicus [9] = assay: Percent change in total cholesterol concentration in serum from hypercholesterolemic rats at dose 35 mg/kg (po); assay type: functional
Rattus norvegicus [10] = assay: Percent change in high density lipoproteins cholesterol concentration in serum from hypercholesterolemic rats at dose 37 mg/kg (po); assay type: functional; how it was run: as §1
Rattus norvegicus [11] = assay: Percent change in total cholesterol concentration in serum from hypercholesterolemic rats at dose 37 mg/kg (po); assay type: functional
Rattus norvegicus [12] = assay: Compound was tested for its activity in diet-induced Hypercholesterolemic rats at dose 50 mg/kg after peroral administration palmitoyl-CoA oxidation activity(per mg) of protein; assay type: functional; conditions: route oral
[13] = Compound was tested for Hepatic peroxisomal proliferation effect in male rats treated for 7 days at dose 50 mg/kg ratio of % liver weight to % body weight; assay type: functional
Rattus norvegicus [14] = assay: Compound was tested for Hepatic peroxisomal proliferation effect in male rats treated for 7 days at dose 50 mg/kg protein; assay type: functional
Rattus norvegicus [15] = assay: Compound was tested for Hepatic peroxisomal proliferation effect in male rats treated for 7 days at dose 50 mg/kg concentration of hepatic proteins(mg/g) in liver; assay type: functional, organism-based; set-up: dose 50 mg/kg
Rattus norvegicus [16] = assay: Compound was tested for its activity in diet-induced Hypercholesterolemic rats at dose 50 mg/kg after peroral administration carnitine acetyl transferase activity(per mg) of protein; assay type: functional; conditions: route oral

| Structure (SMILES) | Change (Rattus norvegicus [1]) [%] | Change (Rattus norvegicus [2]) [%] | Change (Rattus norvegicus [3]) [%] | also measured |
| --- | --- | --- | --- | --- |
| O=C1c2cc(Br)ccc2OCC1n1ccnc1 (stereo unspecified) | -50 | 23 | 144 | – |
| OC1c2cc(Cl)ccc2OCC1n1ccnc1 (trans isomer) | – | 20 | – | Change (Rattus norvegicus [1]; 50 mg/kg): -14%; Change (Rattus norvegicus [3]; 50 mg/kg): 83% |
| COc1ccc2c(c1)C(=O)C(n1ccnc1)CO2 (stereo unspecified) | -21 | 20 | 88 | – |
| CCCC1Oc2ccccc2C(=O)C1n1ccnc1 (stereo unspecified) | – | 20 | – | Change (Rattus norvegicus [4]): -4%; Change (Rattus norvegicus [5]): 53% |
| Nc1ccc2c(c1)C(=O)C(n1ccnc1)CC2 (stereo unspecified) | – | 3 | – | Inhibition (Rattus norvegicus [6]): 0%; Inhibition (Rattus norvegicus [7]): 74%; Change (Rattus norvegicus [8]): 31%; Change (Rattus norvegicus [9]): -24% |
| CN(C)c1ccc2c(c1)C(=O)C(n1ccnc1)CC2 (stereo unspecified) | – | 11 | – | Inhibition (Rattus norvegicus [6]): 0%; Inhibition (Rattus norvegicus [7]): 55%; Change (Rattus norvegicus [10]): 69%; Change (Rattus norvegicus [11]): -37% |
| CCCCCCCCOC1c2cc(Cl)ccc2OCC1n1ccnc1 (stereo unspecified) | 42 | – | 18 | – |
| CC(C)(C)c1cc(Br)c2c(c1)C(=O)C(n1ccnc1)CO2 (stereo unspecified) | -12 | 15 | 57 | – |
| CCC1(c2ccccc2)C(=O)NC(=O)NC1=O [PHENOBARBITAL] | – | – | – | Activity (Rattus norvegicus [12]): 1.15; Ratio [13]: 4.32%; Activity (Rattus norvegicus [14]): 1.92; Concentration (Rattus norvegicus [15]): 40.6; Activity (Rattus norvegicus [16]): 4.2 |
| CC1Oc2cc(O)c(C(C)(C)C)cc2C(=O)C1n1ccnc1 (stereo unspecified) | -7 | 9 | 32 | – |
| O=C1c2ccc(-c3ccccc3)cc2OCC1n1ccnc1 (stereo unspecified) | -48 | 22 | 118 | – |
| O=C1c2cc(O)ccc2OCC1n1ccnc1 (stereo unspecified) | 9 | 3 | -4 | – |
| COc1ccc2c(c1)OC(C)C(n1ccnc1)C2=O (stereo unspecified) | 11 | 2 | 5 | – |
| O=C1c2ccccc2CCC1n1cccn1 (stereo unspecified) | 52 | 9 | -3 | – |
| O=C1c2ccccc2OC(c2ccccc2)C1n1ccnc1 (stereo unspecified) | 27 | 5 | -3 | – |
| COc1ccc2c(c1)OCC(n1ccnc1)C2=O (stereo unspecified) | 11 | 3 | -1 | – |
| CC(C)(C)c1cc2c(cc1O)OCC(n1ccnc1)C2=O (stereo unspecified) | -55 | 11 | 97 | – |
| O=C1c2ccccc2OCC1n1ccnc1 (stereo unspecified) | 34 | 16 | 4 | – |
| COc1cc(Br)c2c(c1)C(=O)C(n1ccnc1)CO2 (stereo unspecified) | 14 | 6 | 64 | – |
| COC1c2cc(Cl)ccc2OCC1n1ccnc1 (racemic) | 8 | 15 | -7 | – |
| CC1Oc2ccccc2C(=O)C1n1ccnc1 (stereo unspecified) | -67 | 15 | 115 | – |
| Clc1ccc2c(c1)C=C(n1ccnc1)CO2 | -10 | 2 | 25 | – |

Source: ChEMBL document CHEMBL1123418, “N-imidazolylchroman-4-ones, N-imidazolyl-1-tetralones, and their alcohols as hypolipemic agents raising high-density lipoproteins” (1986)
